ChEMBL document CHEMBL1138269, “Antimicrobial lexitropsins containing amide, amidine, and alkene linking groups” (J Med Chem, 2007)
Values after ≈ are worked out from the molar mass of the structure shown.

How the values were obtained:
Assay type in all cases: functional
Enterococcus faecalis = experiment: Antibacterial activity against Streptococcus faecalis NCTC 775; settings: Enterococcus faecalis, NCTC 775; read-out: MIC
Method in brief: (§1)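 Broth microdilution in Mueller-Hinton broth. Samples were dissolved in sterile water to 200 µg mL-1 as the working solution and doubling dilutions were made across rows. Plates were incubated at 37 °C and inspected visually, with resazurin added as growth indicator. MIC reported in µg mL-1.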

[1] = system: Mycolicibacterium fortuitum; experiment: Antibacterial activity against Mycobacterium fortuitum NCTC 10394; method in brief: as §1
Aspergillus niger = experiment: Antifungal activity against Aspergillus niger IMI 149007
Method in brief: (§2)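 Antifungal microdilution in Sabouraud broth. Test sample at 200 µg mL-1 working solution in sterile water was serially doubled down successive rows. Incubation was at 25 °C, followed by visual growth check and addition of resazurin indicator. Read-out is MIC in µg mL-1.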

Staphylococcus aureus = experiment: Antibacterial activity against methicillin-sensitive Staphylococcus aureus NCTC 6571; settings: Staphylococcus aureus, NCTC 6571; read-out: MIC; method in brief: as §1
Candida albicans = experiment: Antifungal activity against Candida albicans NCPF 3179; settings: Candida albicans; read-out: MIC; method in brief: as §2

SMILES | MIC (Enterococcus faecalis) | MIC [1] | MIC (Aspergillus niger) | MIC (Staphylococcus aureus) | MIC (Candida albicans)
CC(C)n1cc(NC(=O)c2cc(NC(=N)c3ccccc3)cn2C)cc1C(=O)Nc1cc(C(=O)NCCCN(C)C)n(C)c1 | > 50 µg/mL | > 50 µg/mL | > 50 µg/mL | 50 µg/mL (≈ 83.4 µM) | > 50 µg/mL
CC(C)c1sc(NC(=O)c2cc(NC(=O)c3cc(NC(=O)c4cc5ccccc5cn4)cn3C)cn2C)nc1C(=O)NCCN1CCOCC1 | > 50 µg/mL | > 50 µg/mL | > 50 µg/mL | > 50 µg/mL | > 50 µg/mL
CN(C)CCCNC(=O)c1cc(NC(=O)c2cc(NC(=O)c3cc(NC(=O)c4ccc(Cl)c(Cl)n4)cn3C)cn2C)cn1C | > 50 µg/mL | > 50 µg/mL | 50 µg/mL (≈ 77.8 µM) | > 50 µg/mL | 25 µg/mL (≈ 38.9 µM)
COc1cccc(C(=N)Nc2cc(C(=O)Nc3cc(C(=O)Nc4cc(C(=O)NCCCN(C)C)n(C)c4)n(C)c3)n(C)c2)c1 | > 50 µg/mL | > 50 µg/mL | 25 µg/mL (≈ 41.5 µM) | 25 µg/mL (≈ 41.5 µM) | > 50 µg/mL
COc1cccc(C(=N)Nc2cc(C(=O)Nc3cc(C(=O)Nc4cc(C(=O)NCCN5CCOCC5)n(C)c4)n(C)c3)n(C)c2)c1 | > 50 µg/mL | > 50 µg/mL | > 50 µg/mL | > 50 µg/mL | > 50 µg/mL
COc1ccc(C(=O)Nc2cc(C(=O)Nc3cc(C(=O)Nc4cn(CCCN(C)C)cn4)n(C)c3)n(C)c2)cc1 | > 50 µg/mL | > 50 µg/mL | > 50 µg/mL | > 50 µg/mL | > 50 µg/mL
Cn1cc(NC(=O)c2cc(NC(=O)c3ccc(/C=C/c4ccc5ccccc5n4)cc3)cn2C)cc1C(=O)NCCN1CCOCC1 | > 50 µg/mL | > 50 µg/mL | > 50 µg/mL | 50 µg/mL (≈ 79.1 µM) | > 50 µg/mL
COc1cccc(C(=N)Nc2cc(C(=O)Nc3cc(C(=O)Nc4cn(CCCN(C)C)cn4)n(C)c3)n(C)c2)c1 | > 50 µg/mL | > 50 µg/mL | > 50 µg/mL | > 50 µg/mL | > 50 µg/mL
Cn1cc(NC(=O)c2cc(NC(=O)c3ccc(/C=C/c4nc5ccccc5s4)cc3)cn2C)cc1C(=O)NCCN1CCOCC1 | 25 µg/mL (≈ 39.2 µM) | > 50 µg/mL | > 50 µg/mL | 25 µg/mL (≈ 39.2 µM) | > 50 µg/mL
COc1cccc(C(=N)Nc2cc(C(=O)Nc3cc(C(=O)Nc4nc(C(=O)NCCCN(C)C)c(C(C)C)s4)n(C)c3)n(C)c2)c1 | 50 µg/mL (≈ 77.2 µM) | > 50 µg/mL | 50 µg/mL (≈ 77.2 µM) | 13 µg/mL (≈ 20.1 µM) | > 50 µg/mL
CC(=N)Nc1cc(C(=O)Nc2cc(C(=O)Nc3cc(C(=O)NCCCN(C)C)n(C)c3)n(C(C)C)c2)n(C)c1 | 50 µg/mL (≈ 93 µM) | > 50 µg/mL | 50 µg/mL (≈ 93 µM) | 13 µg/mL (≈ 24.2 µM) | > 50 µg/mL
CN(C)CCCn1cnc(NC(=O)c2cc(NC(=O)c3cc(NC(=O)c4cc5ccccc5cn4)cn3C)cn2C)c1 | > 50 µg/mL | > 50 µg/mL | > 50 µg/mL | > 50 µg/mL | > 50 µg/mL
Cn1cc(NC(=O)c2cc(NC(=O)c3ccc(/C=C/c4ccc5ccccc5c4)cc3)cn2C)cc1C(=O)NCCN1CCOCC1 | > 50 µg/mL | > 50 µg/mL | > 50 µg/mL | 25 µg/mL (≈ 39.6 µM) | > 50 µg/mL
CC(C)CCc1sc(NC(=O)c2cc(NC(=O)c3ccc(/C=C/c4cc5ccccc5nc4Cl)cc3)cn2C)nc1C(=O)NCCN1CCOCC1 | > 50 µg/mL | > 50 µg/mL | > 50 µg/mL | > 50 µg/mL | > 50 µg/mL
CC(C)c1sc(NC(=O)c2cc(NC(=O)c3cc(NC=O)cn3C)cn2C)nc1C(=O)NCCCN(C)C | 10 µg/mL (≈ 18.4 µM) | 19 µg/mL (≈ 35 µM) | 76 µg/mL (≈ 140 µM) | 5 µg/mL (≈ 9.21 µM) | 76 µg/mL (≈ 140 µM)
CN(C)CCCNC(=O)c1cc(NC(=O)c2cc(NC(=O)c3cc(/C=C/c4ccc5ccccc5n4)cn3C)cn2C)cn1C | > 50 µg/mL | > 50 µg/mL | 50 µg/mL (≈ 82.4 µM) | > 50 µg/mL | 25 µg/mL (≈ 41.2 µM)
CC(C)c1sc(NC(=O)c2cc(NC(=O)c3cc(NC(=O)c4cc5ccccc5cn4)cn3C)cn2C)nc1C(=O)NCCCN(C)C | 50 µg/mL (≈ 74.6 µM) | 50 µg/mL (≈ 74.6 µM) | > 50 µg/mL | 50 µg/mL (≈ 74.6 µM) | 50 µg/mL (≈ 74.6 µM)
COc1cccc(C(=O)Nc2ccc(C(=O)Nc3cc(C(=O)Nc4cc(C(=O)NCCN5CCOCC5)n(C)c4)n(C)c3)cc2)c1 | > 50 µg/mL | > 50 µg/mL | > 50 µg/mL | > 50 µg/mL | > 50 µg/mL
Cn1cc(NC(=O)c2cc(NC(=O)c3ccc(NC(=O)c4cnc5ccccc5c4)cc3)cn2C)cc1C(=O)NCCN1CCOCC1 | > 50 µg/mL | > 50 µg/mL | > 50 µg/mL | > 50 µg/mL | > 50 µg/mL
